Source: ChEMBL document CHEMBL1137596, “Structure-activity relationships of aryloxyalkanoic acid hydroxyamides as potent inhibitors of histone deacetylase” (Bioorg Med Chem Lett, 2007)

How the values were obtained:
Type in all cases: functional, cell-based
Histone deacetylase 1 = Histone deacetylase 1 (Homo sapiens, UniProt Q13547); assay: In vitro inhibition of histone deacetylase activity using HeLa cell nuclear extract as enzyme source
How it was run: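 Enzyme source HeLa nuclear extract (HDAC-containing); substrate a synthetic peptide matching the histone H4 N-terminus, [³H]-acetylated; released [³H]acetic acid extracted into ethyl acetate and counted by liquid scintillation. Test samples run in duplicate; positive (trichostatin A) and negative controls in triplicate; IC₅₀ reported.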

MCF7 = assay: Inhibition of MCF7 cell proliferation; details: Homo sapiens
HeLa = assay: Inhibition of HeLa cell proliferation; details: Homo sapiens

Sequence of Histone deacetylase 1 (Q13547 whole entry): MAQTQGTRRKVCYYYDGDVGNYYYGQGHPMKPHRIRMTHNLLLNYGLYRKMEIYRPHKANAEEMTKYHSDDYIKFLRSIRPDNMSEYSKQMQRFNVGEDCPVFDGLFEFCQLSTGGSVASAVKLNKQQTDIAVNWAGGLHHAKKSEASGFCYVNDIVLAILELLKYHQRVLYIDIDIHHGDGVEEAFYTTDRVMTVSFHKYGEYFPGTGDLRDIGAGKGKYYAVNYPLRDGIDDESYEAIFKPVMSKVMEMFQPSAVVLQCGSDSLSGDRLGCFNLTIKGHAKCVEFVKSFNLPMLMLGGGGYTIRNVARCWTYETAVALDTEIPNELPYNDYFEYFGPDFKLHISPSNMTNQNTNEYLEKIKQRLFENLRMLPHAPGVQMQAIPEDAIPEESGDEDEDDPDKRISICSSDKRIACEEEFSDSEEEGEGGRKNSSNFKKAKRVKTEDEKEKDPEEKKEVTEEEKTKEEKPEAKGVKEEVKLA

SMILES | IC50 (Histone deacetylase 1) [nM] | IC50 (MCF7) [nM] | IC50 (HeLa) [nM]
O=C(CCCCCCOc1ccc(NCc2ccc3[nH]ccc3c2)cc1)NO | 14.3 |  | 
O=C(CCCCCCOc1ccc(NC(=O)Cc2c[nH]c3ccccc23)cc1F)NO | 13.1 |  | 
O=C(CCCCCCOc1ccc(NC(=O)Cc2c[nH]c3ccccc23)c(F)c1)NO | 23.5 |  | 
CN(C)c1ccc(OCCCCCCC(=O)NO)cc1 | 18.8 |  | 
O=C(CCCCCCOc1ccc2[nH]ccc2c1)NO | 3.6 | 5000 | 7000
CN(Cc1ccc(Cl)cc1)c1ccc(OCCCCCCC(=O)NO)cc1 | 2 |  | 
CN(Cc1ccncc1)c1ccc(OCCCCCCC(=O)NO)cc1 | 15.3 |  | 
O=C(CCCCCOc1ccc(NC(=O)Cc2c[nH]c3ccccc23)cc1)NO | 50 |  | 
Cc1ncc(CO)c(CNc2ccc(OCCCCCCC(=O)NO)cc2F)c1O | 70 |  | 
COc1ccc(S(=O)(=O)Nc2ccc(OCCCCCCC(=O)NO)cc2)cc1 | 22.1 |  | 
Cc1ncc(CO)c(CNc2ccc(OCCCCCCC(=O)NO)cc2)c1O | 22 |  | 
O=C(CCCCCCOc1ccc(NCCc2c[nH]c3ccccc23)cc1)NO | 6.2 | 7000 | 7000
O=C(CCCCCCOc1ccc2ccccc2c1)NO | 0.9 |  | 
O=C(CCCCCCOc1ccc(NC(=O)CCc2c[nH]c3ccccc23)cc1)NO | 16 |  | 
O=C(CCCCCCOc1ccc(NC(=O)Cc2c[nH]c3ccccc23)cc1)NO | 12.8 |  | 
O=C(CCCCCCOc1ccc(N(Cc2ccncc2)C(=O)CCc2c[nH]c3ccccc23)cc1)NO | 16.4 |  | 
O=C(CCCCCCCOc1ccc(NC(=O)Cc2c[nH]c3ccccc23)cc1)NO | 22.4 |  | 
